# Results taken from ChEMBL document CHEMBL1140132, “Virtual screening, identification, and biochemical characterization of novel inhibitors of the reverse transcriptase of human immunodeficiency virus type-1” (J Med Chem, 2008).
# Active and inactive are the calls of the source. The rule behind the calls is not given here.
# Assays:
# [1] = Selectivity index, ratio of inhibition of DNA dependent DNA polymerase activity of Escherichia coli DNA polymerase 1 Klenow fragment to inhibition of DNA dependent DNA polymerase activity of HIV1 BH10 recombinant reverse transcriptase p66/p51
# How it was run: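 Ratio of residual Klenow fragment DNA-dependent DNA polymerase activity to residual HIV-1 RT activity. Both enzymes were assayed side by side under identical conditions: activated herring sperm DNA at 20 µg/mL, all four dNTPs, 37 °C, 1% DMSO, compound at 50 µg/mL.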
# Escherichia coli = experiment: Inhibition of DNA dependent DNA polymerase activity of Escherichia coli DNA polymerase 1 Klenow fragment assessed as residual enzyme activity at 50 ug/ml relative to control
# [2] = tested on: Human immunodeficiency virus 1; experiment: Antiviral activity against HIV1 infected in human 721.221 B lymphocytes assessed as inhibition of pseudovirus infection; conditions: Human immunodeficiency virus 1, 721.221
# [3] = Cytotoxicity against human 721.221 cells after 72 hrs by XTT assay; format: cell-based
# How it was run: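 721.221 B lymphocytes incubated 72 h at 37 °C with a range of inhibitor concentrations, each concentration in triplicate. Viability read by XTT absorbance at 450 nm, with 620 nm reference. CC50 is the concentration reducing viability by 50% versus the inhibitor-free control.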
# [4] = Selectivity index, ratio of CC50 for human 721.221 cells to IC50 for HIV1 pseudovirus infection; format: functional
# How it was run: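 CC50 in 721.221 cells from a 72 h XTT viability assay, divided by IC50 against infection by VSV-G-pseudotyped HIV-1 GFP reporter virus. For the infection assay, cells were infected with 5.6 µg/mL Polybrene and 1% DMSO in RPMI, then fixed at 48–72 h and analysed by flow cytometry. IC50 came from a four-parameter logistic fit.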
# [5] = target: T1, Human immunodeficiency virus type 1 reverse transcriptase (Human immunodeficiency virus 1, UniProt Q72547); experiment: Inhibition of RNA dependent DNA polymerase activity of HIV1 BH10 recombinant reverse transcriptase p66/p51 assessed as residual enzyme activity
# How it was run: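 Recombinant RT RNA-dependent DNA polymerase activity measured as [3H]dTTP incorporation into poly(rA)n·oligo(dT)12-18 at 37 °C in 1% DMSO. Inhibitor was mixed into buffer before RT was added. Compound present at 50 µg/mL final.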
# [6] = target: T1, Human immunodeficiency virus type 1 reverse transcriptase; experiment: Inhibition of DNA dependent DNA polymerase activity of HIV1 BH10 recombinant reverse transcriptase p66/p51 assessed as residual enzyme activity
# How it was run: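 Recombinant RT DNA-dependent DNA polymerase assay at 37 °C in 1% DMSO, with the inhibitor premixed into buffer before RT was added. Template was activated herring sperm DNA, 20 µg/mL final, with all four dNTPs. Compound present at 50 µg/mL final.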
# [7] = target: Human immunodeficiency virus type 1 reverse transcriptase (Human immunodeficiency virus 1) (UniProt Q72547); experiment: Inhibition of HIV1 BH10 recombinant reverse transcriptase p66/p51 RNase H activity assessed as residual enzyme activity
# How it was run: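 FRET RNase H assay: RT at 6 nM with 1 mM DTT, incubated with a fluorescein-RNA/DNA-dabcyl hybrid substrate ± inhibitor for 30 min at 37 °C. Hydrolysis is read as emitted fluorescence, in triplicate. Residual activity is relative to the inhibitor-free control.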
# [8] = tested on: Human immunodeficiency virus type 1 reverse transcriptase (Human immunodeficiency virus 1), Q72547 [L100I,K103N]; experiment: Inhibition of DNA dependent DNA polymerase activity of HIV1 reverse transcriptase L100I/K103N mutant expressed in Escherichia coli DH5alpha
# How it was run: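 DDDP assay on activated herring sperm DNA (20 µg/mL final) with all four dNTPs, at 37 °C with 1% DMSO. Inhibitor in DMSO is premixed into the buffer before RT is added. Read-out is dNTP incorporation. Dose-response is fitted to a four-parameter logistic for IC50. Values are means of three independent experiments.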
# [9] = tested on: Human immunodeficiency virus 2; experiment: Inhibition of RNA dependent DNA polymerase activity of HIV2 recombinant reverse transcriptase at 140 uM
# [10] = target: Human immunodeficiency virus type 1 reverse transcriptase (Human immunodeficiency virus 1, UniProt Q72547, Y181C); experiment: Inhibition of RNA dependent DNA polymerase activity of HIV1 reverse transcriptase Y181C mutant expressed in Escherichia coli BL21
# [11] = target: T1, Human immunodeficiency virus type 1 reverse transcriptase; experiment: Inhibition of RNA dependent DNA polymerase activity of HIV1 BH10 recombinant reverse transcriptase p66/p51 assessed as residual enzyme activity at 616 nM using dTTP substrate by steady state kinetic assay
# [12] = target: T1, Human immunodeficiency virus type 1 reverse transcriptase; experiment: Inhibition of RNA dependent DNA polymerase activity of HIV1 BH10 recombinant reverse transcriptase p66/p51 assessed as residual enzyme activity at 616 nM using rA.dT substrate by steady state kinetic assay
# [13] = target: Human immunodeficiency virus type 1 reverse transcriptase (Human immunodeficiency virus 1) (UniProt Q72547); experiment: Inhibition of RNA dependent DNA polymerase activity of HIV1 BH10 recombinant reverse transcriptase p66/p51 assessed as residual enzyme activity at 616 nM using variable enzyme levels by steady state kinetic assay relative to control
# [14] = tested on: Human immunodeficiency virus 1; experiment: Antiviral activity against HIV1 infected in human 293T cells assessed as inhibition of pseudovirus infection; format: functional, organism-based; conditions: Human immunodeficiency virus 1, HEK-293T
# [15] = tested on: Human immunodeficiency virus 1; experiment: Antiviral activity against HIV1 infected in 8186 T cells; format: functional, organism-based; conditions: Human immunodeficiency virus 1, T-cell
# [16] = tested on: Human immunodeficiency virus 1; experiment: Antiviral activity against HIV1 infected in human CEM cells; format: functional, organism-based; conditions: Human immunodeficiency virus 1, CCRF-CEM
# [17] = tested on: Human immunodeficiency virus 1; experiment: Antiviral activity against HIV1 infected in human 293T cells; format: functional, organism-based; conditions: Human immunodeficiency virus 1, HEK-293T
# [18] = tested on: Human immunodeficiency virus 2; experiment: Inhibition of DNA dependent DNA polymerase activity of HIV2 recombinant reverse transcriptase at 140 uM
SMILES,Ratio [1],Activity (Escherichia coli),IC50 [2],further results
CCCOCCCNC(=S)Nc1cccc(C(=O)OCC)c1,1.2,56.6%,,
Cc1ccc(CCN2C(=O)CS[C@@H]2c2ccc(C)o2)cc1,,,> 20000 nM,
CCCOCCCNC(=S)Nc1cc(OC)ccc1OC,,,3000 nM,
CCCOCCCNC(=S)Nc1ccccc1OCC,5.4,87.1%,430 nM,
CCCOCCCNC(=S)Nc1cc(C)ccc1OC,4.3,71.7%,890 nM,
Cc1ccc(NC(=S)N2CCc3c([nH]c4ccccc34)C2)c(Cl)c1,,,> 20000 nM,
C[C@H](NC(=S)Nc1ccc(Cl)cc1)c1ccccc1,,,4000 nM,
CCCOCCCNC(=S)Nc1ccc(Br)c(C)c1,0.6,14.4%,,
CCCOCCCNC(=S)Nc1ccc(C(=O)OC)cc1,0.2,2.6%,,
CCCOCCCNC(=S)Nc1cccc(OC)c1,3.2,98.7%,,
CCCOCCCNC(=S)Nc1ccc(C(C)(C)C)cc1,0.4,13.8%,,
CC(C)(C)CNC(=O)Nc1cc(C(F)(F)F)cc(C(F)(F)F)c1,,,> 20000 nM,
CCCOCCCNC(=S)Nc1cc(C)c(C)cc1C,2.9,64.4%,,
CCCOCCCNC(=S)Nc1cccc(C#N)c1,1.1,75.2%,,
CCCOCCCNC(=S)Nc1cc(OC)c(Cl)cc1OC,7.4,62.2%,170 nM,CC50 at 72 h [3]: 58000 nM; Ratio CC50/IC50 [4]: 345; IC50 [5]: 510 nM; IC50 [6]: 940 nM; Activity [7]: inactive; Activity [8]: Active; inhibition [9]: 50%; IC50 [10]: 70000 nM; Ki [11]: 1100 nM; Ki [12]: 1800 nM; Activity [13]: 59%
CCCOCCCNC(=S)Nc1ccc(N(C)C)cc1,0.2,11.1%,,
S=C(NCc1ccco1)N1CCO[C@H](COc2cncc(Cl)c2)C1,,,> 20000 nM,
CCCOCCCNC(=S)Nc1ccc(F)cc1Br,1.2,47.6%,,
COc1cccc(CCNC(=S)Nc2ccc(Br)c(C)c2)c1OC,,,7700 nM,
Cc1cc(NC(=S)NCCC2=CCCCC2)ccc1Br,,,230 nM,
CCOC(=O)CCCNC(=S)Nc1ccc(Cl)c(C(F)(F)F)c1,,,1600 nM,

SMILES,Ratio [1],Activity (Escherichia coli),IC50 [2],further results
CCCOCCCNC(=S)Nc1ccc(Br)c(Cl)c1,0.2,1%,,
CCCCc1ccc(NC(=S)NCCCOCCC)c(C)c1,0.2,4.5%,,
CCCOCCCNC(=S)Nc1ccc(Cl)cc1C,,47.5%,2600 nM,
Cc1ccnc2c1NC(=O)c1cccnc1N2C1CC1 [NEVIRAPINE],,47.5%,,IC50 [14]: 14 nM; IC50 [15]: 40 nM; IC50 [16]: 24 nM; IC50 [17]: 50 nM; Activity [7]: inactive; Activity [8]: Active; Activity [18]: inactive
CCCCc1ccc(NC(=S)NCCCOCCC)cc1,2.4,74.2%,,
CCCOCCCNC(=S)Nc1cccc(Cl)c1C,0.4,10.8%,,
CCCOCCCNC(=S)Nc1ccccc1Cl,1.2,59.3%,,
CCCOCCCNC(=S)Nc1ccc(Cl)c(C(F)(F)F)c1,0.5,2.2%,,
CCOC(=O)CCN(Cc1ccco1)C(=S)Nc1cccc(OC)c1,,,> 20000 nM,
O=S(=O)(Nc1n[nH]cc1Br)c1cccc2nsnc12,,,370 nM,Ratio CC50/IC50 [4]: >446; IC50 [5]: 2800 nM; IC50 [6]: 3300 nM; Activity [7]: inactive; Activity [8]: Active; inhibition [9]: 50%; IC50 [10]: 20000 nM
C=CCOc1nc(OCC=C)nc(OC[C@@H]2CN(C(=S)NCc3ccco3)CCO2)n1,,,> 20000 nM,
CCCOCCCNC(=S)Nc1ccc(Cl)cc1Cl,0.2,13.2%,,
CCCOCCCNC(=S)Nc1ccc(Br)cc1,1.7,48.4%,,
COc1ccccc1NC(=S)NCc1ccco1,,,> 20000 nM,
CCCOCCCNC(=S)Nc1cc(Cl)ccc1OC,3.2,50.8%,320 nM,
S=C(NCc1ccco1)Nc1ccc(Cl)cc1,,,> 20000 nM,
S=C(NCc1ccco1)NC1CCCCC1,,,> 20000 nM,
COc1ccc(CCn2cc(NC(=O)CCc3ccoc3)cn2)cc1OC,,,> 20000 nM,
CCCOCCCNC(=S)Nc1cc(F)ccc1F,0.6,47.5%,,
CCCOCCCNC(=S)Nc1cc(C)ccc1Cl,4.4,76.5%,670 nM,
